Activity calls are given as the source filed them. The rule behind the calls is not given here.
What was measured:
[1] = tested on: U-251; experiment: Inhibition of cell invasion in human U251 cells at 10 uM incubated for 48 hrs by Boyden chamber method; format: functional
Outline: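 Boyden chamber invasion: U251 cells serum-starved 24 h, then 2.5×10^5 cells seeded in 8-μm ECMatrix-coated transwells. Treated with compound at 1 or 10 μM for 48 h at 37 °C. Invasion ratio from relative fluorescence.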

[2] = tested on: U-251; experiment: Inhibition of cell migration in human U251 cells incubated for 18 hrs by wound healing assay; format: functional, cell-based; details: dose 1-10 µM
Outline: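 U251 monolayer, 2.0×10^5 cells/well, plated overnight, then scratched and washed with PBS. Incubated 18 h in complete medium with compound (1, 5 or 10 μM). Wound area imaged before and after incubation; migration ratio taken from migrated area. One-way ANOVA.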

[3] = tested on: U-251; experiment: Antiproliferative activity against human U251 cells overexpressing ANO1 assessed as reduction in cell viability in presence of temozolomide measured after 72 hrs by Celltiter-glo assay; format: functional
[4] = biological target: T1, Anoctamin-1 (Mus musculus) (UniProt Q8BHY3); experiment: Reversible inhibition of GFP-fused mouse ANO1 channel expressed in HEK293A cells assessed as channel current amplitude at 10 uM at membrane potential of +80 mV measured after drug wash-out by patch clamp electrophysiology assay; format: cell-based; parameters: scale not given: the % may be the effect or the level left; details: HEK293-A
T1 sequence (whole entry): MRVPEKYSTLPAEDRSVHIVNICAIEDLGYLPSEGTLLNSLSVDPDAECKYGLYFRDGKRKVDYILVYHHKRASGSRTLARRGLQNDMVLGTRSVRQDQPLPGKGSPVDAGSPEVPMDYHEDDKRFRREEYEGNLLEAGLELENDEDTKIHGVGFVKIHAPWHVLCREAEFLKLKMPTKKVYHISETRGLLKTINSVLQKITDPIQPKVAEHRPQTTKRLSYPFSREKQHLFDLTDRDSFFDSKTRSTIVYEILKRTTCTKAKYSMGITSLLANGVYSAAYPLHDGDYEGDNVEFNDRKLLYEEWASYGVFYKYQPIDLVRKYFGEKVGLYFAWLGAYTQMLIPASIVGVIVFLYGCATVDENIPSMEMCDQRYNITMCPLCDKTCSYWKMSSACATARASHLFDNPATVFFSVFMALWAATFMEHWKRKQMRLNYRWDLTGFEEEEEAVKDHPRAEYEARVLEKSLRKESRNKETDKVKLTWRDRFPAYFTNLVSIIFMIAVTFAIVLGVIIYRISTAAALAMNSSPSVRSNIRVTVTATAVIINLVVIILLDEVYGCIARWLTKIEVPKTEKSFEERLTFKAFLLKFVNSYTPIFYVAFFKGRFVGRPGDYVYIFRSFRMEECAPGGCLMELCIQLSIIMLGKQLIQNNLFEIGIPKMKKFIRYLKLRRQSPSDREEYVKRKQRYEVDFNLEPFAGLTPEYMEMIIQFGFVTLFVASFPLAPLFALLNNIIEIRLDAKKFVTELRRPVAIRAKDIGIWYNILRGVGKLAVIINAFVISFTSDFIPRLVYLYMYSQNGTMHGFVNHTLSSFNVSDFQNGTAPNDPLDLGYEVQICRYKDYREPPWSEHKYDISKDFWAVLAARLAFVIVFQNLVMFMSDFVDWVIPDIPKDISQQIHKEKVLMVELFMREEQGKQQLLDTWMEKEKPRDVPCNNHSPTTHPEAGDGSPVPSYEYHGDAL
Outline: (§1)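 Whole-cell recording at room temperature in HEK293A cells transfected with GFP-mANO1, GFP-mANO2 or GFP-mTTYH1. 1 s ramps from +80 to -80 mV, holding potential -10 mV. For ANO1/ANO2: pipette CsCl 146 mM with Ca-EGTA-NMDG, pH 7.3; bath NaCl-based, pH 7.3. For TTYH1: Tris-aspartate pipette (pH 7.2) and Tris-HCl bath (pH 7.4), with […] and BaCl2 added to block K+ channels, and hypotonic (220 mOsm/kg) bath. Washout recordings assessed reversibility.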

[5] = tested on: U-251; experiment: Inhibition of anchorage-independent colony formation in human U251 cells at 100 uM incubated for 14 days by crystal violet staining based soft agar colony formation assay; format: functional; details: U-251, 336 h, time 14 day
Outline: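 Soft agar assay: 2.0×10^3 U251 cells in complete medium with 0.3% agar over a 0.6% bottom agar layer. Treated with compounds at 1-100 μM for 14 days, 37 °C, 5% CO2. Colonies stained with crystal violet for 24 h, whole wells photographed and colonies counted against DMSO control; n = 3.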

[6] = biological target: T2, Anoctamin-1 (Homo sapiens) (UniProt Q5XXA6); experiment: Inhibition of ANO1 in human U251 cells assessed as inhibition of channel current at 10 uM by patch clamp electrophysiology assay; format: cell-based; details: U-251
T2 sequence (whole entry): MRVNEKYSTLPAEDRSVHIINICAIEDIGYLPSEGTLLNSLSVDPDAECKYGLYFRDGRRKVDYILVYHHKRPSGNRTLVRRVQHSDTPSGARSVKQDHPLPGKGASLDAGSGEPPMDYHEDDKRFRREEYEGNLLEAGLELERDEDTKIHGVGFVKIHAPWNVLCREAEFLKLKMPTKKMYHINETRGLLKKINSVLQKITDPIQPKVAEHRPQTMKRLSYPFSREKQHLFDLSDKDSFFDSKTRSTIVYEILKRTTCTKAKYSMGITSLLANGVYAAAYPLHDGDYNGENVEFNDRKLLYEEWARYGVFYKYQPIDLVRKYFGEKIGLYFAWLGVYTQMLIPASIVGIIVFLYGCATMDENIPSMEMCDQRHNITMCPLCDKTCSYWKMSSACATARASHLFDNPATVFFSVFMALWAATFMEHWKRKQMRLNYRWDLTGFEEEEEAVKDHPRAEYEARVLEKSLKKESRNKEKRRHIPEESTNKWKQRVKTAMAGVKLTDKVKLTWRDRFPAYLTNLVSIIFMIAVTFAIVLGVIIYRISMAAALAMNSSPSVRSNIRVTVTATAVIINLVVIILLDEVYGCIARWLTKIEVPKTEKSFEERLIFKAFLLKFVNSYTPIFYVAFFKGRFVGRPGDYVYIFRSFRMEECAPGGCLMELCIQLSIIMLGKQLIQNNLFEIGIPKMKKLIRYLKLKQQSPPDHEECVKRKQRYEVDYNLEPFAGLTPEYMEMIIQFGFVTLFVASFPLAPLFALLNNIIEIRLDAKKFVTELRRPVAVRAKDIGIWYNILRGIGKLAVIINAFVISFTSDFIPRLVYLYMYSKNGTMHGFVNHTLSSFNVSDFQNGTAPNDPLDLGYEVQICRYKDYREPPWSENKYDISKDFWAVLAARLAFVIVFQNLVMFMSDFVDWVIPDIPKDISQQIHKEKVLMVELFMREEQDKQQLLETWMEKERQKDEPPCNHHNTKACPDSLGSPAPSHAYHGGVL
Outline: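 Endogenous ANO1 currents recorded by whole-cell patch clamp in U251 cells, room temperature. 1 s ramps from +80 to -80 mV, holding potential -10 mV. CsCl-based pipette with Ca-EGTA-NMDG (pH 7.3) and NaCl-based bath (pH 7.3).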

[7] = biological target: T1, Anoctamin-1 (Mus musculus); experiment: Irreversible inhibition of GFP-fused mouse ANO1 channel expressed in HEK293A cells assessed as inhibition of channel current amplitude at 10 uM at membrane potential of +80 mV measured after drug wash-out by patch clamp electrophysiology assay; format: cell-based; details: HEK293-A; outline: as §1

GI50 [3] [µM]	Activity [4] [%]	inhibition [6] [%]	inhibition [7]	SMILES	inhibition at 10 µM [1] [%]	inhibition [2]	inhibition at 100 µM [5] [%]	inhibition [1]
5.32	85.8	40	–	CC(C)(C)C(=O)Nc1sc2c(c1C(N)=O)CCC(C(C)(C)C)C2 (stereo unspecified)	90	Dose-dependent effect	95.7	–
–	–	60	Active	NC(=O)c1c(NC(=S)NC(=O)c2ccc(Cl)cc2)sc2c1CCC2	–	Dose-dependent effect	88	Active

From ChEMBL document CHEMBL4706565, “Anti-glioma effects of 2-aminothiophene-3-carboxamide derivatives, ANO1 channel blockers” (Eur J Med Chem, 2020)
